Active and inactive are the calls of the source. The rule behind the calls is not given here.
Legend:
[1] = Vasolrelaxant activity in guinea pig lung; type: functional; settings: Cavia porcellus
Cavia porcellus [2] = organism: Cavia porcellus; test: Vasolrelaxant activity in guinea pig trachea; type: functional, tissue-based
[3] = Vasolrelaxant activity in rat gastric fundus; type: functional, tissue-based; settings: Stomach
Cavia porcellus [4] = organism: Cavia porcellus; test: Apparent binding affinity to VIP receptor in guinea pig acinar cells assessed as inhibition of VIP-induced cAMP accumulation measured as concentration required to occupy 50% of receptor; type: cell-based
Outline: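 Dispersed acinar cells from guinea pig pancreas. Apparent affinity for the VIP-preferring receptor was calculated from the fragment's ability to inhibit the cAMP increase caused by 10^-9 M VIP. Values are means (±1 SD) from three separate experiments.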

Cavia porcellus [5] = organism: Cavia porcellus; test: Apparent binding affinity to secretin receptor in guinea pig acinar cells assessed as inhibition of secretin-induced cAMP accumulation measured as concentration required to occupy 50% of receptor; type: cell-based
Outline: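 Dispersed acinar cells from guinea pig pancreas. Apparent affinity for the secretin-preferring receptor was calculated from the fragment's ability to inhibit the cAMP increase caused by 10^-9 M secretin. Values are means (±1 SD) from three separate experiments.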

Rattus norvegicus [6] = test: Induction of pancreatic secretory flow in iv dosed rat measured per 10 mins per gram wet weight of pancreas; type: functional
Rattus norvegicus [7] = test: Induction of pancreatic secretory flow in iv dosed rat measured per 10 mins per gram wet weight of pancreas relative to secretin; type: functional
Rattus norvegicus [8] = organism: Rattus norvegicus; test: Effect on exocrine pancreatic secretion in rat; type: functional, organism-based

CC[C@H](C)[C@H](NC(=O)[C@H](CO)NC(=O)[C@H](CC(N)=O)NC(=O)[C@H](CC(C)C)NC(=O)[C@H](Cc1ccc(O)cc1)NC(=O)[C@H](CCCCN)NC(=O)[C@H](CCCCN)NC(=O)[C@@H](NC(=O)[C@H](C)NC(=O)[C@H](CCSC)NC(=O)[C@H](CCC(N)=O)NC(=O)[C@H](CCCCN)NC(=O)[C@H](CCCN=C(N)N)NC(=O)[C@H](CC(C)C)NC(=O)[C@H](CCCN=C(N)N)NC(=O)[C@@H](NC(=O)[C@H](Cc1ccc(O)cc1)NC(=O)[C@H](CC(N)=O)NC(=O)[C@H](CC(=O)O)NC(=O)[C@@H](NC(=O)[C@H](Cc1ccccc1)NC(=O)[C@@H](NC(=O)[C@H](C)NC(=O)[C@H](CC(=O)O)NC(=O)[C@H](CO)NC(=O)[C@@H](N)Cc1c[nH]cn1)C(C)C)[C@@H](C)O)[C@@H](C)O)C(C)C)C(=O)N[C@@H](CC(C)C)C(=O)N[C@@H](CC(N)=O)C(N)=O
Activity [1]: Active
Activity (Cavia porcellus [2]): Active
Activity [3]: Active

H-TFTSELSRLRDSARLQRLLQGLV-NH2
Activity [1]: Active
Activity (Cavia porcellus [4]): 46 ×10⁻⁷ M
Activity (Cavia porcellus [2]): Active
Activity (Cavia porcellus [5]): 2.3 ×10⁻⁷ M
Activity [3]: Active

H-TFTSELSRLRKSARLQRLLQGLV-NH2
Activity (Rattus norvegicus [6]): 12.9 µL
Activity [1]: Active
Emax (Rattus norvegicus [7]): 20%
Activity (Cavia porcellus [4]): 10 ×10⁻⁷ M
Activity (Rattus norvegicus [8]): inactive
Activity (Cavia porcellus [2]): Active
Activity (Cavia porcellus [5]): 12 ×10⁻⁷ M
Activity [3]: Active

H-TFTSELSRLRNSARLQRLLQGLV-NH2
Activity (Rattus norvegicus [6]): Active
Activity (Cavia porcellus [4]): 8 ×10⁻⁷ M
Activity (Rattus norvegicus [8]): inactive
Activity (Cavia porcellus [5]): 1.9 ×10⁻⁷ M

SECRETIN
Activity (Rattus norvegicus [6]): Active
